Activity calls are given as the source filed them. No cut-off for these calls is given here.

In experiment [1] the test system is HeLa. Nature of the experiment: Induction of apoptosis in human HeLa cells assessed as caspase activation at 1 uM by Hoechst staining. The format is functional, cell-based. The method in brief:
(§1)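 HeLa cells, 2000 cells/well, treated 6 h (ABT-737 1 μM; other compounds 10 μM, alone or combined); Caspase-Glo 3/7 reagent added, luminescence read after 1 h, RLU normalized to alamarBlue fluorescence. Separately, cell death across doses of the combination scored by Hoechst staining.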

The subject of experiment [2] is HeLa. Nature of the experiment: Induction of apoptosis in human HeLa cells overexpressing Bad3SA at 10 uM after 12 hrs by Hoechst staining. The format is functional, cell-based. A digest of the protocol:
(§2)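 Doxycycline-inducible HeLa lines (Dox-GFP, Dox-Noxa, Dox-Bad3SA) induced with doxycycline (1 μg/mL) for 3 h, then treated for a further 12 h; ABT-737 tested at 1 μM, other compound at 10 μM, DMSO vehicle. Cells fixed and Hoechst-stained; condensed nuclei counted to give percent cell death.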

For experiment [3], the system named is HeLa. Put plainly: Induction of apoptosis in human HeLa cells assessed as caspase activation at 1 to 10 uM by Hoechst staining. The format is functional, cell-based. A digest of the protocol:
as §1

Experiment [4] concerns the target Induced myeloid leukemia cell differentiation protein Mcl-1 (Homo sapiens) (UniProt Q07820). Nature of the experiment: Inhibition of Mcl-1 in doxycyclin-stimulated human HeLa cells overexpressing Bad3SA assessed as increase in caspase3/7 activity at 50 uM after 6 hrs by luminescence analysis. The format is cell-based. A digest of the protocol: (§3)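 Dox-Bad3SA HeLa cells (Bad3SA expressed under doxycycline control) exposed to compound for 6 h, with doxycycline or without it. Caspase 3/7 activity read as Caspase-Glo luminescence 1 h after adding reagent. Raw luminescence was normalized to alamarBlue fluorescence to correct for cell number.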

The target is the same in experiment [5]. Nature of the experiment: Inhibition of Mcl-1 in human HeLa cells overexpressing Bad3SA assessed as increase in caspase3/7 activity at 50 uM after 6 hrs by luminescence analysis. The format is cell-based. The method in brief:
as §3

Experiment [6] shares this target. Put plainly: Induction of Mcl-1-mediated apoptosis in doxycyclin-stimulated human HeLa cells expressing GFP at 10 uM after 12 hrs by Hoechst staining. The format is cell-based. The method in brief:
as §2

The target is the same in experiment [7]. Nature of the experiment: Induction of Mcl-1-mediated apoptosis in doxycyclin-stimulated human HeLa cells overexpressing Bad3SA at 10 uM after 12 hrs by Hoechst staining. The format is cell-based. A digest of the protocol:
as §2

Experiment [8] addresses Bcl-2-like protein 1 (Homo sapiens) (UniProt Q07817). Nature of the experiment: Induction of Bcl-xL-mediated apoptosis in doxycyclin-stimulated human HeLa cells overexpressing Noxa at 10 uM after 12 hrs by Hoechst staining. The format is cell-based. The method in brief: as §2
Experiment [9] deals with HeLa. Put plainly: Induction of apoptosis in human HeLa cells assessed as decrease in Mcl-1 level after 12 hrs by Western blot analysis.
The test system of experiment [10] is HeLa. Nature of the experiment: Induction of apoptosis in human HeLa cells assessed as decrease in XIAP expression at 10 uM by Western blot analysis. The format is functional, cell-based. A digest of the protocol:
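HeLa cells treated 24 h, media and trypsinized cells pooled, lysed in RIPA buffer (pH 8.0); SDS-PAGE and Western blot for XIAP, α-tubulin as loading control.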

Experiment [11] relates to HeLa. Nature of the experiment: Induction of apoptosis in human HeLa cells expressing Bcl-xL assessed as decrease in Mcl-1 level at 1 to 10 uM by Western blot analysis. The format is functional, cell-based. To be noted: TDE = time-dependent effect. The method in brief: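 HeLa cells exposed to 1, 5 or 10 μM for 12 h (dose response), and Bcl-xL-overexpressing HeLa cells exposed to 10 μM for 3, 6 or 12 h (time course); lysates resolved by SDS-PAGE and blotted for Mcl-1, Bcl-xL and Bcl-2, actin as loading control, DMSO vehicle.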

Chain of Induced myeloid leukemia cell differentiation protein Mcl-1 (Homo sapiens) (Q07820 whole entry): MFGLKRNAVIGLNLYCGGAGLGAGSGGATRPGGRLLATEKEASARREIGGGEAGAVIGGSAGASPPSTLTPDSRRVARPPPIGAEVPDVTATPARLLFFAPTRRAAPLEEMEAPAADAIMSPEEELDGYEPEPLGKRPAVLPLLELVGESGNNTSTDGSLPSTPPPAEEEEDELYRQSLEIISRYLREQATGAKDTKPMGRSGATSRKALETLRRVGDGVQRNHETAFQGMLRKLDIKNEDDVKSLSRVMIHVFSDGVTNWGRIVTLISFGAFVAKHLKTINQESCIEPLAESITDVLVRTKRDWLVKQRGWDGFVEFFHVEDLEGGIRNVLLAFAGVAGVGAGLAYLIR
Chain of Bcl-2-like protein 1 (Homo sapiens) (Q07817 whole entry): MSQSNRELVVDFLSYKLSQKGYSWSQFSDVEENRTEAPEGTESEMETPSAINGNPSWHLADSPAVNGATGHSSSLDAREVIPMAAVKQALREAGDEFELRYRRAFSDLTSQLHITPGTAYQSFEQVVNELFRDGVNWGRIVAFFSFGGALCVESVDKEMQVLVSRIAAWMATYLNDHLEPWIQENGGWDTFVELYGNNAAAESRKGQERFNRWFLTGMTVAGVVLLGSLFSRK

With `CN(C)CC[C@H](CSc1ccccc1)Nc1ccc(S(=O)(=O)NC(=O)c2ccc(N3CCN(Cc4ccccc4-c4ccc(Cl)cc4)CC3)cc2)cc1[N+](=O)[O-]`, the outcome with HeLa [1] was inactive.

Turning to `O=C(Nc1ccc2nc(-c3ccco3)c(-c3ccco3)nc2c1)Nc1ccccc1Br`, the result with HeLa [2] was inactive.

In the case of `O=C(Nc1ccc(Br)cc1)Nc1ccc2nc(-c3ccccc3)c(-c3ccccc3)nc2c1`, the outcome in the experiment on HeLa [2] was Active.

On to `O=C(Nc1ccc(Br)cc1)Nc1ccc2nc(-c3ccccn3)c(-c3ccccn3)nc2c1`, for which the result in the experiment with HeLa [2] was inactive.

Turning to `O=C(Nc1ccccc1)Nc1ccc2nccnc2c1`, the result in the experiment with HeLa [2] was inactive.

With `O=C(Nc1ccc(Br)cc1)Nc1ccc2nc(-c3cccs3)c(-c3cccs3)nc2c1`, the outcome in the experiment with HeLa [2] was inactive.

Regarding `Cc1nc2ccc(NC(=O)Nc3ccc(Br)cc3)cc2nc1C`, the result in the experiment on HeLa [3] and with HeLa [2] was inactive.

Regarding `CC[C@@]1(O)C(=O)OCc2c1cc1n(c2=O)Cc2cc3ccccc3nc2-1`, in [4], the inhibition entry is “Active”. In addition, in experiment [5], the inhibition entry is “inactive”.

`O=C(Nc1ccc(Br)cc1)Nc1ccc2nc(-c3ccco3)c(-c3ccco3)nc2c1`: the outcome (in [6]; in the experiment on HeLa [3]; in experiment [8]) was inactive. The outcome (in [7]; in the experiment with HeLa [2]; with HeLa [10]) was Active. Also, the Activity result in the experiment on HeLa [9] is “Dose-dependent effect”; with HeLa [11], “tde”.

In the case of `O=C(Nc1cccc(Br)c1)Nc1ccc2nc(-c3ccco3)c(-c3ccco3)nc2c1`, the result in the experiment with HeLa [2] was Active.

The record behind these values is ChEMBL document CHEMBL2010640, “Perturbing pro-survival proteins using quinoxaline derivatives: a structure-activity relationship study” (Bioorg Med Chem, 2012).
